Results published in the M2OR odorant receptor database.
Where a chain is given by its changes, count along the chain named.

Assays:
Settings in all cases: stereoisomer not certain
O52E8 = test system: O52E8
Outline: (§1)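 Values were gathered from published papers (main text and supplementary material), with extra details requested from the original authors when needed, and checked for typos and inconsistencies. Each receptor–molecule pair is called responsive (active) if the original authors judged the measured signal statistically different from baseline, and non-responsive (inactive) otherwise. Assay methods varied by source, often transient mammalian cell-line luciferase assays. Recorded details include cell line, G-protein, co-transfected protein and tags.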

O52H1 = test system: T1, O52H1
T1 sequence (whole entry): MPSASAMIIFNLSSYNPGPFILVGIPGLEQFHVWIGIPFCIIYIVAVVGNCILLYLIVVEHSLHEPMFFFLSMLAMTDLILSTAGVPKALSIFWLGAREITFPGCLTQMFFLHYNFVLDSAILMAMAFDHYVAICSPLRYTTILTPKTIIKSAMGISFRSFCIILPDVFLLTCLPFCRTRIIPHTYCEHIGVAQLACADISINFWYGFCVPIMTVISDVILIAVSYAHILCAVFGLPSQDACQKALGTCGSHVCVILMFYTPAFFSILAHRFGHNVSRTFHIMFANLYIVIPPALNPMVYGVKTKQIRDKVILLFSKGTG
Outline: as §1

O52A1 = test system: T2, O52A1
T2 sequence (whole entry): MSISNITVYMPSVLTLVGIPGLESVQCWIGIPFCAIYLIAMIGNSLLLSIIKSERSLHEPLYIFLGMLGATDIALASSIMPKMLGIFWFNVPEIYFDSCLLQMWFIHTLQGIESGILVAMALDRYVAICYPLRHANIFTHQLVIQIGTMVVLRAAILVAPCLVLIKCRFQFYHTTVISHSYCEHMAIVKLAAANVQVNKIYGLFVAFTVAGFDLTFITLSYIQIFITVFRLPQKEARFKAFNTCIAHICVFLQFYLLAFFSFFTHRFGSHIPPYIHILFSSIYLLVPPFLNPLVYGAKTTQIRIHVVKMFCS
Outline: as §1

O52B6 V288I = test system: T3, O52B6 V288I
T3 sequence (whole entry): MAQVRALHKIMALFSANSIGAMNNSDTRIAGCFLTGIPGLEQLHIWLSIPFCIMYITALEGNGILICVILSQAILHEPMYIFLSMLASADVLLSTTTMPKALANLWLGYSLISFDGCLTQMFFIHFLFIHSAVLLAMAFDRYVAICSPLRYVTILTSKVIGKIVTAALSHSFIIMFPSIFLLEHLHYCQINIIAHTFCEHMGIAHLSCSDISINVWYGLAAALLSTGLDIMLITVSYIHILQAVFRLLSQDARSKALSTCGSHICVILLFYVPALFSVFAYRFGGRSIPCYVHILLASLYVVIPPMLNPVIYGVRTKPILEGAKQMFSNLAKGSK
Outline: as §1

O52E2 R264C = test system: O52E2 R264C
Outline: as §1

O52E4 = test system: O52E4
Outline: as §1

O52H1 A89T H130R C242R = test system: T4, O52H1 A89T H130R C242R
T4 sequence (whole entry): T1 sequence (whole entry) with A89T, H130R, C242R
Outline: as §1

O52H1 H130R C242R = test system: T5, O52H1 H130R C242R
T5 sequence (whole entry): T1 sequence (whole entry) with H130R, C242R
Outline: as §1

O52I2 I74L = test system: T6, O52I2 I74L
T6 sequence (whole entry): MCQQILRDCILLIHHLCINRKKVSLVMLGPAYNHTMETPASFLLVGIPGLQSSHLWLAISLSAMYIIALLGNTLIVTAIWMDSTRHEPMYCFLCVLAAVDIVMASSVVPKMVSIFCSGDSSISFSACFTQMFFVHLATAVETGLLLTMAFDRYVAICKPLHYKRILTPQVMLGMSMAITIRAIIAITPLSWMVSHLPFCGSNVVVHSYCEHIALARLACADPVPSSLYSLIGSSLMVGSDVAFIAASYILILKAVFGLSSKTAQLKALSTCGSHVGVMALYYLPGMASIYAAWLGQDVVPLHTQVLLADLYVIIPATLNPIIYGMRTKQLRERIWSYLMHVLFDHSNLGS
Outline: as §1

O52J3 T77A V128I Q141L = test system: O52J3 T77A V128I Q141L
Outline: as §1

O52K1 A119T A149T = test system: T7, O52K1 A119T A149T
T7 sequence (whole entry): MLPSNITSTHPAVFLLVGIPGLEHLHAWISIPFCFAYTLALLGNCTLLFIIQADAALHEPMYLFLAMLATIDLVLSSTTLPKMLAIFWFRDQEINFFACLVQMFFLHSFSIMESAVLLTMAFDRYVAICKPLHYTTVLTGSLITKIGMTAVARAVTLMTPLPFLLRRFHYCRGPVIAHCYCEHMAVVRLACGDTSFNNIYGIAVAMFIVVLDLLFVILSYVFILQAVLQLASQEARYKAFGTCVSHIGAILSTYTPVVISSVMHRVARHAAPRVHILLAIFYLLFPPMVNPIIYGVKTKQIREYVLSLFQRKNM
Outline: as §1

O52K1 Q52R = test system: T8, O52K1 Q52R
T8 sequence (whole entry): T7 sequence (whole entry) with Q52R, T119A, T149A
Outline: as §1

O52M1 S305R = test system: T9, O52M1 S305R
T9 sequence (whole entry): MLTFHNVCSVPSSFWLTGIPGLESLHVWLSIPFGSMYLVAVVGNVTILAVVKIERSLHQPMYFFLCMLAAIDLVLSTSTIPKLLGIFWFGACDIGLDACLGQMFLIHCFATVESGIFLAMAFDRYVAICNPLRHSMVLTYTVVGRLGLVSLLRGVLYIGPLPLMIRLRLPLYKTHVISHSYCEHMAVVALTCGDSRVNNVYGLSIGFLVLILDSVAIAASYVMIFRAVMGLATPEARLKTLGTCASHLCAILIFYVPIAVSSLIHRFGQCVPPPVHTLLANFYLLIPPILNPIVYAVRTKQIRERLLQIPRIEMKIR
Outline: as §1

O52N1 R167C F247I = test system: T10, O52N1 R167C F247I
T10 sequence (whole entry): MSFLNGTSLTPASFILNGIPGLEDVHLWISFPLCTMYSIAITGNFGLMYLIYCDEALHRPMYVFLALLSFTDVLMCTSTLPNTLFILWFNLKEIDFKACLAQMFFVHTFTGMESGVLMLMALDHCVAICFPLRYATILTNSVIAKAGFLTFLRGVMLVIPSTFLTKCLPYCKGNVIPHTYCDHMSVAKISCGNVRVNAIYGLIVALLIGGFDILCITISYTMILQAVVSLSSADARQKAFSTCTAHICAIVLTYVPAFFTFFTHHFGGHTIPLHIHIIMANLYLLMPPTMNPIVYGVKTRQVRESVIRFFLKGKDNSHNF
Outline: as §1

O52N2 S249A H264R = test system: T11, O52N2 S249A H264R
T11 sequence (whole entry): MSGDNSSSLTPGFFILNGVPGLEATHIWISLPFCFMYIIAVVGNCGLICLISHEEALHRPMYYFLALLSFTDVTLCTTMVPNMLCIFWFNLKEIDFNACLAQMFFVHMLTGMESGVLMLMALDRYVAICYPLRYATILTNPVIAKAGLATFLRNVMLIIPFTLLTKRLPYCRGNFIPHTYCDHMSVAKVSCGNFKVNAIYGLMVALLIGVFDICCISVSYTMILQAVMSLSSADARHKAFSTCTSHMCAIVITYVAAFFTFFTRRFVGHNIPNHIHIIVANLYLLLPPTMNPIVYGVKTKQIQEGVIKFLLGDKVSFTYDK
Outline: as §1

O52W1 H239R L254Q = test system: T12, O52W1 H239R L254Q
T12 sequence (whole entry): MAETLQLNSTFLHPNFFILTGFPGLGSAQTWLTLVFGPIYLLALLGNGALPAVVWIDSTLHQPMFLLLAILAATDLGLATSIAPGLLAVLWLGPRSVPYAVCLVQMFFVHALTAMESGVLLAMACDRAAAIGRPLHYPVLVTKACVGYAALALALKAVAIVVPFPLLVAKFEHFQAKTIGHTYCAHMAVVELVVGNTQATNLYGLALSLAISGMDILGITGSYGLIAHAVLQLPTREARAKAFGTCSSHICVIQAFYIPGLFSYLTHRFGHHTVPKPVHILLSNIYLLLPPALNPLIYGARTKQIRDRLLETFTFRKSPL
Outline: as §1

O56A3 = test system: T13, O56A3
T13 sequence (whole entry): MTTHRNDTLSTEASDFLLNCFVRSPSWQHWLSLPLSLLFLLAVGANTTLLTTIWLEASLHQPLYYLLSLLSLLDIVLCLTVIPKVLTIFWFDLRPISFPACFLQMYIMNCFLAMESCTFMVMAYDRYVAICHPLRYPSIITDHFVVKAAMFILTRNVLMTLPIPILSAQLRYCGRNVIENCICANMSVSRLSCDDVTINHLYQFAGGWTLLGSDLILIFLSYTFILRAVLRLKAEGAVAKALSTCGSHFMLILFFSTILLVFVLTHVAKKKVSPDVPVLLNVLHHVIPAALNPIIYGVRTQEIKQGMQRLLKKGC
Outline: as §1

O56A4 I247A = test system: T14, O56A4 I247A
T14 sequence (whole entry): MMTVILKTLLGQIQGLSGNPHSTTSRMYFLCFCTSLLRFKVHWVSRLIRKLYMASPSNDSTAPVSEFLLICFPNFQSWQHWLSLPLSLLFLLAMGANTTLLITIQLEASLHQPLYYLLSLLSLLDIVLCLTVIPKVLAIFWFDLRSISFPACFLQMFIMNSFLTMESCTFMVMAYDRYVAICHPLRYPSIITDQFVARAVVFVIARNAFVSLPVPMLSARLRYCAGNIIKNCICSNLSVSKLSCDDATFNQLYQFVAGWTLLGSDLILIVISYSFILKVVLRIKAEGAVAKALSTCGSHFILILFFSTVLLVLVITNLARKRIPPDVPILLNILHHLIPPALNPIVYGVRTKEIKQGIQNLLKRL
Outline: as §1

O52E5 = test system: O52E5
Outline: as §1

O52L1 = test system: T15, O52L1
T15 sequence (whole entry): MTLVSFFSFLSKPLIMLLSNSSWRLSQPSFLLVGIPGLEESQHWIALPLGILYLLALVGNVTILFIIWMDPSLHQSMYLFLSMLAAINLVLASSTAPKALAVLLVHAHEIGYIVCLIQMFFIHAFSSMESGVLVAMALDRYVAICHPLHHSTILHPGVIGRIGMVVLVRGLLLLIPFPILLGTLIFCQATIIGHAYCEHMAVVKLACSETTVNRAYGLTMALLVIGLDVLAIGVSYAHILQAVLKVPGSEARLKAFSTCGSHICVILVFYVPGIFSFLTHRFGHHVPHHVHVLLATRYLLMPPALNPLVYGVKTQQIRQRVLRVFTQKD
Outline: as §1

Measured: odorant receptor agonist call

Chain of O52E5 (as listed by the source): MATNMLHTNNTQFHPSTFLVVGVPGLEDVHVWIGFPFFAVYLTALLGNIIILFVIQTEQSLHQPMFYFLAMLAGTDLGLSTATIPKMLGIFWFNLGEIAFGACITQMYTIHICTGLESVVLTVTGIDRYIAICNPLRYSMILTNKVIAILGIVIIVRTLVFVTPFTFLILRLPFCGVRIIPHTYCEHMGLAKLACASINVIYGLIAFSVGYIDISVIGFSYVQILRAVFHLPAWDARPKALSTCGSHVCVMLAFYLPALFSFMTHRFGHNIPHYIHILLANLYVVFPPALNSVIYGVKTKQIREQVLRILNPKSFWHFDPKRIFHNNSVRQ
Chain of O52E8 (as listed by the source): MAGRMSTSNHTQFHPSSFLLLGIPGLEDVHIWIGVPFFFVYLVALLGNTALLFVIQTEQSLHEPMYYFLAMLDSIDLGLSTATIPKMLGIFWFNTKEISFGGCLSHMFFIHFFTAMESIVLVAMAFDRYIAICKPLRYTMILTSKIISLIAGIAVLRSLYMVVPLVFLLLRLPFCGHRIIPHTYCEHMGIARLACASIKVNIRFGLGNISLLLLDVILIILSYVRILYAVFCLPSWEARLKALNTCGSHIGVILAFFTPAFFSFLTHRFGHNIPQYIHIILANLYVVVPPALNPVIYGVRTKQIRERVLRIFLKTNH
Chain of O52E2 R264C (as listed by the source, stated change not applied): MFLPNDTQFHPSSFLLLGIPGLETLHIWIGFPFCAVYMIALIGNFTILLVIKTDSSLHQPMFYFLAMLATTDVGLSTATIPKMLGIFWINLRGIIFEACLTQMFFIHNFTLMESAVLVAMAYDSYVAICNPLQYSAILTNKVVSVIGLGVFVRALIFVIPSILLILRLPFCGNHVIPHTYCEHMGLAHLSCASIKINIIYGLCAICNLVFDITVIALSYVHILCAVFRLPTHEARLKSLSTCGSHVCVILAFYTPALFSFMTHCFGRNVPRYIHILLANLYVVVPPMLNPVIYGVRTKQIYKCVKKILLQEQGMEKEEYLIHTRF
Chain of O52E4 (as listed by the source): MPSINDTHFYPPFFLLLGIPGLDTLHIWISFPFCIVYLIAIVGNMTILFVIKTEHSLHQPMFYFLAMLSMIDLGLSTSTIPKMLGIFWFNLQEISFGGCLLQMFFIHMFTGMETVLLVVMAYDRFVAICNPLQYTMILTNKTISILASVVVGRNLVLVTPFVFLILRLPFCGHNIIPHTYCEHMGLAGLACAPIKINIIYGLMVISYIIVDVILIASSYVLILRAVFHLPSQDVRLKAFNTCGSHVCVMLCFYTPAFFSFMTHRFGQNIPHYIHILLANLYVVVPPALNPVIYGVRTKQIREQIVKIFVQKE

CC(CO)CS (centres undefined)
inactive: O52E8 | O52H1

CC(=O)c1c(C)c([N+](=O)[O-])c(C(C)(C)C)c([N+](=O)[O-])c1C
inactive: O52E8 | O52H1

CCCCCCC=CCCC=O
not listed: O52E5 | O52L1
inactive: all other assays above

CC1=C(O)C(=O)OC1C (centres undefined)
inactive: all assays above

CCCCC(S)C(C)CO (centres undefined)
inactive: O52E8 | O52H1

CC1CCCCCCCCCCCCC(=O)C1 (centres undefined)
inactive: O52E8 | O52H1

CCCC(S)CCOC(C)=O (centres undefined)
inactive: all assays above

CCCCCC(=O)C(C)C(C)=O (centres undefined)
inactive: O52E8 | O52H1

CCCCCC1CCCC(=O)O1 (centres undefined)
inactive: O52E8 | O52H1

CCC1OC(C)=C(O)C1=O (centres undefined)
inactive: all assays above

CCC1OC(=O)C(O)=C1C (centres undefined)
inactive: all assays above

Cc1cnc(C)c(C)n1
inactive: all assays above

CC1=NC(C)C(C)S1 (centres undefined)
inactive: all assays above

CCCCCC(S)C(C)CO (centres undefined)
inactive: O52E8 | O52H1

CCC(S)C(C)CO (centres undefined)
inactive: O52E8 | O52H1

CC1=C(O)C(=O)C(C)O1 (centres undefined)
inactive: all assays above
